Target: T1, Neuromedin-K receptor (Homo sapiens, UniProt P29371)
T1 sequence (P29371 whole entry): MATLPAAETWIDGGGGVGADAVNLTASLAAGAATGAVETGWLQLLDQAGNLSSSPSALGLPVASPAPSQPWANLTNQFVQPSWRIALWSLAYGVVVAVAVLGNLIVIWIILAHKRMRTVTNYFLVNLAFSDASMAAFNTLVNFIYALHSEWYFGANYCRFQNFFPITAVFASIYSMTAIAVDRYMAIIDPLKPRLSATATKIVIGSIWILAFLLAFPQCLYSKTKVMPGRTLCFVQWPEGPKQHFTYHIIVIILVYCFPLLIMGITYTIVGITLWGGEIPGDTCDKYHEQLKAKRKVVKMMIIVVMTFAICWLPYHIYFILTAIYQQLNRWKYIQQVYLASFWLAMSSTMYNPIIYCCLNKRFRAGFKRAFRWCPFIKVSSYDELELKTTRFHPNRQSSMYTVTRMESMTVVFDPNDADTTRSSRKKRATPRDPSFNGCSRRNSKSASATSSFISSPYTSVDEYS
Test: Antagonist activity against human NK3 receptor expressed in HEK293 cells assessed as inhibition of MePhe7-NKB-induced increase of intracellular calcium level by fluorescent plate-reader analysis
Format: functional, cell-based
Details: in the assay text read “CHO cells” for “HEK293 cells”
Method in brief: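 Calcium responses to 50 nM MePhe7-NKB were measured across increasing antagonist concentrations, and IC50 was derived from the concentration-response curve.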

Row | IC50 [nM] | Structure (SMILES)
1 | 1400 | CCC(NC(=O)c1cc(-c2ccccc2)nc2ccccc12)c1ccccn1 (configuration not stated)
2 | 9900 | CC(NC(=O)c1cc(-c2ccccc2)nc2ccccc12)c1ccccc1 (configuration not stated)

Target: T1, Neuromedin-K receptor
Test: Antagonist activity against human NK3 receptor expressed in CHO cells assessed as inhibition of senktide-induced increase of intracellular calcium level after 10 mins by fluorescent plate-reader analysis relative to control
Details: not given

Row | IC50 [nM] | Structure (SMILES)
3 | 900 | CCC(NC(=O)c1cc(-c2ccccc2)nc2ccccc12)c1ccccn1 (configuration not stated)
4 | 2200 | CC(NC(=O)c1cc(-c2ccccc2)nc2ccccc12)c1ccccc1 (configuration not stated)

Target: T2, Neuromedin-K receptor (Homo sapiens) (UniProt P29371)
T2 sequence (whole entry): T1 sequence (P29371 whole entry)
Test: not given
Details: CHO

Row | Ks [nM] | Structure (SMILES)
5 | 1 | CC(=O)N(C)C1(c2ccccc2)CCN(CCC[C@]2(c3ccc(Cl)c(Cl)c3)CCCN(C(=O)c3ccccc3)C2)CC1

Target: T2, Neuromedin-K receptor (Homo sapiens)
Test: Antagonist activity against human NK3 receptor expressed in CHO cells assessed as inhibition of senktide-induced increase of intracellular calcium level at 50 uM after 10 mins by fluorescent plate-reader analysis relative to control
Format: functional, cell-based
Details: not given
Method in brief: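 hNK3R-expressing CHO cells were preincubated 10 min with test compound at 50 μM. The calcium response to 200 nM senktide was then measured and expressed as percent inhibition versus the senktide response without antagonist.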

Row | inhibition [%] | Structure (SMILES)
6 | 17 | Cc1ccc(-c2cc(C(=O)NCCc3ccccc3)c3ccccc3n2)cc1
7 | 30 | O=C(NCc1ccccc1)c1cc(-c2ccccc2)nc2ccccc12
8 | 54 | O=C(NCCc1ccccc1)c1cc(-c2ccccc2)nc2ccccc12
9 | 82 | CCC(NC(=O)c1cc(-c2ccccc2)nc2ccccc12)c1ccccn1 (configuration not stated)
10 | 21 | Cc1ccc(CNC(=O)c2cc(-c3ccccc3)nc3ccccc23)cc1
11 | 17 | O=C(NCc1ccccn1)c1cc(-c2ccccc2)nc2ccccc12
12 | 61 | CC(NC(=O)c1cc(-c2ccccc2)nc2ccccc12)c1ccccc1 (configuration not stated)

The next lines start with the compound.

Row | Structure (SMILES) | inhibition [%]
13 | CCOC(=O)c1nn(C)c2c1CN(C(=O)c1cc(-c3ccccc3)nc3ccccc13)CC2 | 8
14 | Cc1ccc(CNC(=O)c2cc(-c3ccc(C)cc3C)nc3ccccc23)cc1 | 9
15 | CCCN1N=C(C(=O)NC(C)c2ccccc2)C2CN(CC)CCC21 (configuration not stated) | 6
16 | Cc1cccc(-c2nc3c(NCc4ccccc4)nccc3[nH]2)c1 | 40
17 | O=C(NCc1ccc(Cl)cc1)c1cc(-c2ccc(Cl)cc2)nc2ccccc12 | 13
18 | COc1ccc(-c2cc(C(=O)NC(C)c3ccccn3)c3ccccc3n2)cc1OC (configuration not stated) | 16
19 | COc1cccc(-c2nc3c(NCc4ccncc4)nccc3[nH]2)c1F | 39
20 | Cc1ccc(-c2cc(C(=O)NC(C)c3ccccc3)c3ccccc3n2)c(C)c1 (configuration not stated) | 18
21 | c1ccc(CNc2nccc3[nH]c(-c4ccccc4)nc23)cc1 | 42
22 | Cc1nc(-c2ccncc2)n2c1CN(C(=O)C1Cc3ccccc3O1)CC2 (configuration not stated) | 6
23 | O=C(NCc1ccc(Cl)cc1)c1cc(-c2ccccc2Cl)nc2ccccc12 | 14
24 | Cc1ccc(-c2cc(C(=O)NCc3ccc(F)cc3)c3ccccc3n2)cc1 | 7

Target: T1, Neuromedin-K receptor
Test: biochemical
Details: not given

Row | Ki [nM] | IC50 [nM] | Structure (SMILES)
25 | 1000 |  | NC(=O)C(NC(=O)c1cc(-c2ccccc2)nc2ccccc12)c1ccccc1 (configuration not stated)
26 | 200 |  | O=C(NC(CO)c1ccccc1)c1cc(-c2ccccc2)nc2ccccc12 (configuration not stated)
27 |  | 5.2 | CCC(NC(=O)c1cc(-c2ccccc2)nc2ccccc12)c1ccccn1 (configuration not stated)
28 | 1000 |  | COC(=O)CC(NC(=O)c1cc(-c2ccccc2)nc2ccccc12)c1ccccc1 (configuration not stated)
29 | 50.1 |  | CCCC(NC(=O)c1cc(-c2ccccc2)nc2ccccc12)c1ccccc1 (configuration not stated)
30 | 251 | 33.5 | CC(NC(=O)c1cc(-c2ccccc2)nc2ccccc12)c1ccccc1 (configuration not stated)
31 | 79.4 |  | CC(C)C(NC(=O)c1cc(-c2ccccc2)nc2ccccc12)c1ccccc1 (configuration not stated)
32 | 501 |  | O=C(NC(c1ccccc1)C(F)(F)F)c1cc(-c2ccccc2)nc2ccccc12 (configuration not stated)
33 | 398 |  | O=C(NC(CCO)c1ccccc1)c1cc(-c2ccccc2)nc2ccccc12 (configuration not stated)
34 | 25.1 |  | CC(=O)C(NC(=O)c1cc(-c2ccccc2)nc2ccccc12)c1ccccc1 (configuration not stated)
35 | 501 |  | CNC(=O)C(NC(=O)c1cc(-c2ccccc2)nc2ccccc12)c1ccccc1 (configuration not stated)

The next lines start with the compound.

Row | Structure (SMILES) | Ki [nM] | IC50 [nM]
36 | Nc1c(-c2cccc(F)c2)nc2ccccc2c1C(=O)NC(c1ccccc1)C1CC1 (configuration not stated) | 10 | 
37 | Nc1c(-c2cccc(F)c2)nc2ccccc2c1C(=O)NC(c1cccc(F)c1)C1CC1 (configuration not stated) | 6.31 | 
38 | CCC(NC(=O)c1c(N)c(-c2cccc(F)c2)nc2ccccc12)c1ccccc1 (configuration not stated) | 3.98 | 
39 | Nc1c(-c2ccccc2)nc2ccccc2c1C(=O)NC(c1ccccc1F)C1CC1 (configuration not stated) | 5.01 | 
40 | CCCCc1c(-c2ccccc2)nc2ccccc2c1C(=O)NC(CC)c1ccccc1 (configuration not stated) | 15.8 | 
41 | CCCc1c(-c2ccccc2)nc2ccccc2c1C(=O)NC(CC)c1ccccc1 (configuration not stated) | 12.6 | 
42 | CCC(NC(=O)c1c(OC)c(-c2ccccc2)nc2ccccc12)c1ccccc1 (configuration not stated) | 6.31 | 
43 | Nc1c(-c2ccccc2)nc2ccccc2c1C(=O)NC(c1ccccc1)C1CC1 (configuration not stated) | 5.01 | 
44 | Nc1c(-c2ccccc2)nc2ccccc2c1C(=O)NC(c1cccc(F)c1)C1CC1 (configuration not stated) | 3.16 | 
45 | CCCCC(NC(=O)c1cc(-c2ccccc2)cc2ccccc12)c1ccccc1 (configuration not stated) | 158 | 
46 | CCCCCCc1c(-c2ccccc2)nc2ccccc2c1C(=O)NC(CC)c1ccccc1 (configuration not stated) | 50.1 | 
47 | CCCCCCCC(NC(=O)c1cc(-c2ccccc2)nc2ccccc12)c1ccccc1 (configuration not stated) | 5010 | 
48 | CN(C)C(=O)C(NC(=O)c1cc(-c2ccccc2)nc2ccccc12)c1ccccc1 (configuration not stated) | 501 | 
49 | CCC(NC(=O)c1c(-c2ccccc2)c(-c2ccccc2)nc2ccccc12)c1ccccc1 (configuration not stated) | 50.1 | 
50 | CCC(NC(=O)c1c(N)c(-c2ccc(F)cc2)nc2ccccc12)c1ccccc1 (configuration not stated) | 7.94 | 
51 | O=C(NC(Cc1ccccc1)c1ccccc1)c1cc(-c2ccccc2)nc2ccccc12 (configuration not stated) | 3160 | 

Source: ChEMBL document CHEMBL1275402, “Virtual screening to identify novel antagonists for the G protein-coupled NK3 receptor” (J Med Chem, 2010)
